Assay results as given in paper PMC5896753 (ACS chemical biology, 2017).

Columns and labels:
Neu7 astrocytes [1] = assay: disaccharide composition of secreted CSPGs; type: cell-based
Neu7 astrocytes [2] = assay: cell-surface CS-E expression, immunostaining with CS-E-specific antibody; type: cell-based
How it was run: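 Neu7 astrocytes were treated with test compound, with chlorate as comparator. Cells were co-stained with a CS-E-specific antibody and the nuclear stain DAPI, and average anti-CS-E fluorescence per condition was quantified from images. Mean ± S.E.M. of three experiments, 20-100 cells per experiment.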

Chst15 [3] = biological target: T1, Chst15 (Homo sapiens, UniProt Q7LFX5); assay: enzyme-coupled fluorescence assay; type: biochemical
T1 sequence (Q7LFX5 1-561): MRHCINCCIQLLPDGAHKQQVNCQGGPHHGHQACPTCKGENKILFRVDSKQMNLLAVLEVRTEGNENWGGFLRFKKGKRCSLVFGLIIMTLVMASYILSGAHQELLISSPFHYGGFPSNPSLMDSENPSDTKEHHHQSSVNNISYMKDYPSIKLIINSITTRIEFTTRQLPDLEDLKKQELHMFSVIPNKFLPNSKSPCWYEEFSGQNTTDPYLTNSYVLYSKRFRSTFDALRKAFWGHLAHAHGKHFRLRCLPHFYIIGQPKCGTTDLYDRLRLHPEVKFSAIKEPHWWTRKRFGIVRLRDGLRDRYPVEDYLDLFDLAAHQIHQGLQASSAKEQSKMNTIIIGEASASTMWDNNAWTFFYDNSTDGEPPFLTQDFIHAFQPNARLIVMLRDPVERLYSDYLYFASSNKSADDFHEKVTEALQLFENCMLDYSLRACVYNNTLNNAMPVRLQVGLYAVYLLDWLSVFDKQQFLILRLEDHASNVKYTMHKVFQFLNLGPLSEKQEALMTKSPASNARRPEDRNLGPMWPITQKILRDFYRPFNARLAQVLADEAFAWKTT

DRG neurons = assay: in vitro CSPG boundary assay; type: cell-based, rat; settings: CSPGs from treated vs untreated Neu7 astrocytes
How it was run: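 Boundary assay: purified CSPGs from Neu7 astrocytes treated with or without test compound were mixed with Texas Red dye and spotted onto glass coverslips. DRG neurons were plated on the coverslips, and the percentage of neurites crossing the CSPG boundary was scored. Mean ± S.E.M. from five experiments, 20-40 cells each.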

Chst15 [4] = biological target: T1, Chst15; assay: sulfotransferase specificity panel; type: biochemical
[5] = liver microsome stability; type: in vitro ADME; settings: rat
Chst15 [6] = biological target: T1, Chst15; assay: [35S]-labeling assay; type: biochemical; settings: 25 μM of inhibitor; normalized to the inhibition by compound 19; three independent measurements
Sult1c1 = Sult1c1 counter-screen; type: biochemical; settings: concentrations tested 3-100 μM
[7] = biological target: T2, chondroitin 4-O-sulfotransferase Chst11 (Homo sapiens, UniProt Q9NPF2); assay: sulfotransferase specificity panel; type: biochemical
T2 sequence (Q9NPF2 1-352): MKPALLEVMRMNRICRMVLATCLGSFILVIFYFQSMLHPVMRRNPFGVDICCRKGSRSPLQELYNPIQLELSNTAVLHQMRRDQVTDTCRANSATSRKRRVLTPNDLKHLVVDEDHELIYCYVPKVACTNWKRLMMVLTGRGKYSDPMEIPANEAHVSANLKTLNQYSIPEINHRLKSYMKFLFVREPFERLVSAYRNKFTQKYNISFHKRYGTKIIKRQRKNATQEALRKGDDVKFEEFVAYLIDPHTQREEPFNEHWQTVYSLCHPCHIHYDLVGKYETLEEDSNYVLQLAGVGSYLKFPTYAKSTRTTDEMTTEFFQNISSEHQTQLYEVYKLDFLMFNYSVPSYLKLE

Sult2b1b = biological target: T3, Sult2b1b (Homo sapiens, UniProt O00204); assay: sulfotransferase specificity panel; type: biochemical
T3 sequence (O00204 1-365): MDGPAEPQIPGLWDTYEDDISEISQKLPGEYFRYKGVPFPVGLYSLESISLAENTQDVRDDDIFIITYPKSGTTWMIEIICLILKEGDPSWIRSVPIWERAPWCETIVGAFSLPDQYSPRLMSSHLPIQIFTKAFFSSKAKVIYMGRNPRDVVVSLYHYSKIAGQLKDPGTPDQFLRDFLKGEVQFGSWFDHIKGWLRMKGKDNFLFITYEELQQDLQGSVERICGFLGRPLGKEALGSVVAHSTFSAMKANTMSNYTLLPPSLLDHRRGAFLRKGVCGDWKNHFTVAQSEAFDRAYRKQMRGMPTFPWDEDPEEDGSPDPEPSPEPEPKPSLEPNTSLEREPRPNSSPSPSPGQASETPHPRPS

NIH3T3 fibroblasts = assay: CS-E expression in fibroblasts; type: cell-based
[8] = biological target: heparan 3-O-sulfotransferase Hs3st1 (Homo sapiens, UniProt O14792); assay: sulfotransferase specificity panel; type: biochemical
Chain of heparan 3-O-sulfotransferase Hs3st1 (O14792 21-307): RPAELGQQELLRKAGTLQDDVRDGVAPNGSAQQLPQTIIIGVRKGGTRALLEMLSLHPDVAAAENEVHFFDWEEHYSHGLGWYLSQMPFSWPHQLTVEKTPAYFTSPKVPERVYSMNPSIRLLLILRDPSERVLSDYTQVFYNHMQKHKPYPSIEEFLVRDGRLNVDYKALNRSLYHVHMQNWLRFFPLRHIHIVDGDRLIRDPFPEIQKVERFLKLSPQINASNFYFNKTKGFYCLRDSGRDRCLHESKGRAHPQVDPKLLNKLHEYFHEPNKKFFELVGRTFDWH

Sult1e1 = biological target: T4, Sult1e1 (Homo sapiens, UniProt P49888); assay: sulfotransferase specificity panel; type: biochemical
T4 sequence (P49888 1-294): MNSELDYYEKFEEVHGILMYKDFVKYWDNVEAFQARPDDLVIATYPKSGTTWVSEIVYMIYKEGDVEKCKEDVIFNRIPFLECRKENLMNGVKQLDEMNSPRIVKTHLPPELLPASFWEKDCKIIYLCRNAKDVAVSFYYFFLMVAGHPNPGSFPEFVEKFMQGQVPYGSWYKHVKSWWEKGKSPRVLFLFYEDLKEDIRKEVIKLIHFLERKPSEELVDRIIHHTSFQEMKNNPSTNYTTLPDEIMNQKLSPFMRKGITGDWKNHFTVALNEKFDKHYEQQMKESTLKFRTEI

[9] = liver microsome stability; type: in vitro ADME; settings: mouse
[10] = biological target: T5, chondroitin 2-O-sulfotransferase Ust (Homo sapiens, UniProt Q9Y2C2); assay: sulfotransferase specificity panel; type: biochemical
T5 sequence (Q9Y2C2 1-406): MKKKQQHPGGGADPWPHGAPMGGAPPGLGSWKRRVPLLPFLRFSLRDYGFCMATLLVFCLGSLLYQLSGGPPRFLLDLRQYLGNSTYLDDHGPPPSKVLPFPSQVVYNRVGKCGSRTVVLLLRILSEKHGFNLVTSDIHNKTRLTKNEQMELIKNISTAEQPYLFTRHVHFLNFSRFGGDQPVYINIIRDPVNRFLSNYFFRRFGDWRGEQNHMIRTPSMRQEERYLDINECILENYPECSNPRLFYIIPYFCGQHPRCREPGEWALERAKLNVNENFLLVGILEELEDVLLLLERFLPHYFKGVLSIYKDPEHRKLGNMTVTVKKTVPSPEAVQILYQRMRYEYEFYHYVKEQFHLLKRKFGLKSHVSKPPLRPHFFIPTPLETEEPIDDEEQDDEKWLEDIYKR

[11] = liver microsome stability; type: in vitro ADME; settings: human
Chst15 [12] = biological target: T1, Chst15; assay: pre-incubation and ten-fold dilution experiments; type: biochemical
[13] = in vivo pharmacokinetics after intravenous injection; set-up: species or system rats; settings: rat, 3 mg/kg
Sult2b1a = biological target: T6, Sult2b1a (Homo sapiens, UniProt O00204); assay: sulfotransferase specificity panel; type: biochemical
T6 sequence (O00204 1-350 isoform O00204-2): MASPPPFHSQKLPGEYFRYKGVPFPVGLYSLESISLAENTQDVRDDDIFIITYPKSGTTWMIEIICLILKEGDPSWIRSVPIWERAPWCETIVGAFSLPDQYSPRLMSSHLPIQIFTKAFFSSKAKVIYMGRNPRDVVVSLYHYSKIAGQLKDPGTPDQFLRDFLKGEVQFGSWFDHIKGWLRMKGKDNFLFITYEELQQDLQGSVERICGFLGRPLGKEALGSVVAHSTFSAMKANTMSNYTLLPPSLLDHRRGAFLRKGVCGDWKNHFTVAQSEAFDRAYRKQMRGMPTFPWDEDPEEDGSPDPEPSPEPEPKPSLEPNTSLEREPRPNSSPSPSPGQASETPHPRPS

[14] = high concentrations of sodium chlorate, compared to untreated cells

SMILES: [Na+].[O-][Cl+2]([O-])[O-] [sodium chlorate]
- decrease in CS-E of secreted CSPGs (Neu7 astrocytes [1]; [14]): 31.6 ± 10.9%
- increase in uCS of secreted CSPGs (Neu7 astrocytes [1]; [14]): 39.7 ± 15.6%
- cell-surface CS-E expression (Neu7 astrocytes [2]; doses as high as 25 mM, compared to 34): did not reduce CS-E levels to as large an extent

SMILES: COc1cc(/C=C(\C#N)C(=O)Nc2ccc(Cl)cc2Cl)cc(Br)c1O [Compound 34]
- mode of inhibition (Chst15 [3]; CS-A substrate concentration varied): mixed mode of inhibition
- Ki (Chst15 [3]; CS-A substrate concentration varied, pseudo first-order PAPS concentration): 1.43 µM
- Ki (Chst15 [3]; PAPS concentration varied, fixed CS-A acceptor substrate (10 mM)): 0.77 µM
- mode of inhibition (Chst15 [3]; PAPS concentration varied, fixed CS-A (10 mM)): competitive mode of inhibition
- neurite crossing of CSPG boundary (DRG neurons): crossed more freely
- IC50 (Chst15 [4]): 2 to 2.5 µM
- specificity for GAG sulfotransferases compared to cytosolic sulfotransferases (Chst15 [4]; GAG vs cytosolic sulfotransferases): 8- to 18 fold
- stability in liver microsomes based on intrinsic clearance [5]: good stability
- inhibition at 25 µM (Neu7 astrocytes [1]; Astrocyte, read-out: reduction in the CS-E sulfation motif on secreted CSPGs): 67.8 ± 10.9%
- Relative Inhibition (Chst15 [6]): 1.35 ± 0.12
- activity against Sult1c1 (Sult1c1): no activity
- IC50 [7]: 2 to 2.5 µM
- IC50 (Sult2b1b): 19 to 42 µM
- CS-E expression (NIH3T3 fibroblasts): significant loss of CS-E expression
- IC50 [8]: 2 to 2.5 µM
- IC50 (Sult1e1): 19 to 42 µM
- cell-surface CS-E expression (Neu7 astrocytes [2]; 10 μM or 25 μM): significant, dose-dependent decrease
- stability in liver microsomes based on intrinsic clearance [9]: good stability
- IC50 [10]: 2 to 2.5 µM
- stability in liver microsomes based on intrinsic clearance [11]: good stability
- effect of pre-incubation time on Chst15 inhibition (Chst15 [12]; inhibitor pre-incubated with Chst15 for various lengths of time): Longer pre-incubation times lead to greater inhibition of the enzyme
- Chst15 activity in ten-fold dilution experiments (Chst15 [12]; up to 100 μM of 34): rapidly restored
- clearance [13]: 21 mL/min/kg
- half-life [13]: 1.6 h
- IC50 (Sult2b1a): 19 to 42 µM
